Assay outcomes from PubChem BioAssay.
PvdQ acylase: blocks Pseudomonas aeruginosa PvdQ acylase activity; AID 488965; purified PvdQ acylase, fluorescence plate reader; inhibition, % at 10 µM; hit rate 0.063% among 340,000; in the data active = inhibition above about 30%, passing the limit was not always enough;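 note: 0% = vehicle neutral wells and 100% = reference inhibitor wells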
VIM-2 inhibitor: inhibitors of Pseudomonas aeruginosa VIM-2 metallo-beta-lactamase | purified VIM-2, nitrocefin hydrolysis, epi-absorbance fluorescence | inhibition, % at 5.6 µM | hit rate 0.89% among 290,000 | AID 1527;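 active = inhibition above the mean of all tested compounds plus 3 SD, cutoff set per screening run, cut at about 7.5% in these data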;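 note: red hydrolysis product quenches plate fluorescence so inhibitors raise well fluorescence; 0% = enzyme with DMSO and 100% = DMSO without enzyme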
Yeast superoxide: lowers age-related superoxide in aged yeast cells | hit rate 0.18% among 330,000 | superoxide response (% of plate mean), % at 10 µM | AID 2690 | S. cerevisiae aged cells, superoxide DHE fluorescence; hits give low values;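 active = superoxide response under a set limit, about three screen SD below normal, cut at about 65% in these data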;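 note: yeast aged for seven days with compound at 30 °C before DHE staining; 100% = average MFI of all compound-treated wells on the plate with controls excluded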
IMP-1 inhibitor: blocks Pseudomonas aeruginosa IMP-1 metallo-beta-lactamase; purified IMP-1, nitrocefin hydrolysis, epi-absorbance fluorescence; AID 1556; hit rate 0.45% among 290,000; inhibition, % at 5.6 µM;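 active = inhibition above the mean plus 3 SD of all compounds in the same screening run, cut at about 4.5% in these data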;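 note: 0% = IMP-1 with DMSO and 100% = DMSO wells lacking enzyme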
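System – purified recombinant IMP-1 beta-lactamase · Input – IMP-1 dispensed at 0.2 nM · Timing – 15 min preincubation plus 25 min reaction at 25 °C · Signal – Epi-absorbance fluorescence, 480 nm excitation, 530 nm emission · Measure – percent IMP-1 inhibition derived from blank-referenced optical density · Controls – Enzyme-plus-DMSO low control, enzyme-free DMSO high control · Replication – singlicate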
PHOSPHO1 inh: inhibitors of human PHOSPHO1 phosphatase. recombinant PHOSPHO1, absorbance phosphatase assay. inhibition, % at 13.3 µM. hit rate 1.1% among 290,000. Q8TCT1; in the data active = inhibition above about 60%
Target sequence (Q8TCT1 whole entry, looked up): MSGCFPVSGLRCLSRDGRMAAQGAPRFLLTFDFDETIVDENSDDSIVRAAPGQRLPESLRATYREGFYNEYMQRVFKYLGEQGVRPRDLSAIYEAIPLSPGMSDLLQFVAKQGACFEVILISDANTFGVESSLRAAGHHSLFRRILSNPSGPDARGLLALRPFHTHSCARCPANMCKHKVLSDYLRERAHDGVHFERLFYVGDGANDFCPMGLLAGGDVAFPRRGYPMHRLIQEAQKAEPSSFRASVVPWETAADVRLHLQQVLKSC
The depositor's hits bear a star; . = not tested or not shown. The list is not random: actives were taken first. Their share in the collection is about 2.2%.

SMILES | PvdQ acylase | VIM-2 inhibitor | Yeast superoxide | IMP-1 inhibitor | PHOSPHO1 inh
CCCC(c1nnnn1CCOC)N(Cc1cc2cc(C)c(C)cc2[nH]c1=O)CC1CCCO1 (stereo not drawn) | 6 | 0 | 96 | -1 | 4
COc1ccc(OCc2cc(C(=O)N(C)C3CCOCC3)no2)c2ccccc12 | 12 | -1 | 94 | -4 | 62*
Cc1nn(Cc2n[nH]c(=S)n2Cc2ccccc2)c(C)c1Cl | 2 | 1 | 103 | 0 | 99*
COc1ccc2c(c1)c1ncn(CCN3CCCC3)c(=O)c1n2C | -16 | 3 | 96 | -1 | 0
CCc1ccc(C(C(=O)NC2CCCCC2)N(C(=O)c2csnn2)C2CC2)cc1 (stereo not drawn) | -2 | 1 | 93 | -2 | 26
CCOC(=O)CCCCCN1C(=O)c2cccc3cccc(c23)C1=O | 13 | 5 | 106 | 0 | .
COc1ccc(NC(=O)CN2C(=O)COc3ccc(S(=O)(=O)N4CCCCCC4)cc32)cc1 | -13 | -2 | 107 | -1 | 64*
CSc1nnc(-c2cccc(NC(=S)NN)c2)o1 | 3 | 9.7* | 140 | -4 | 3
CCOc1ccc2c(c1)[nH]c(=S)n2C | -8 | -2 | 84 | -4 | 79*
CN1CCc2c(sc3c2C(=O)NC(c2cccc(OC(=O)c4cccs4)c2)N3)C1 (stereo not drawn) | -12 | -2 | 126 | -1 | -14
C=CCOC(=O)c1ccc(-n2cncn2)nc1 | 8 | -2 | 97 | 2 | 0
